Measurements of several laboratories.
Each line is one published result; the experiments were not run side by side.
Target: Phosphatidylinositol 4-phosphate 5-kinase type-1 alpha (PIP5K1A, Homo sapiens, UniProt Q99755)

read-out | method | concentration | remaining binding | Compound
binding | – | 1 µM | 100% | CN(CCCC(F)(F)F)c1nccc(-c2cnn3ncccc23)n1
cell-free assay | competition with immobilised ligand | 5 µM | 20% | FC(F)(F)Oc1cccc(-c2cnc3ccc(-c4ccncc4)nn23)c1
binding | competition with immobilised ligand | 1 µM | 92% | CNC(=O)[C@@H]1CC[C@@H](n2c(-c3ccc4cnccc4c3)nc3ccc(C(=O)NCc4cccc(C(N)=O)c4)cc32)C1
cell-free assay | competition with immobilised ligand | 1 µM | 95% | O=C(Nc1ccc(Oc2ccc(F)cc2)cc1)N1CCc2ncccc2[C@H]1c1ccc(F)cc1
binding | – | 1 µM | 100% | CC1CCCN1c1nccc(-c2cnn3ncccc23)n1 (centres unmarked)
cell-free assay | competition with immobilised ligand | 1 µM | 100% | CN(C(=O)c1ccccc1)c1cc(N(C)c2ccc3c(c2)CCc2ccc(C(=O)NCCN4CCOCC4)cc2C3=O)ccc1F
binding | competition with immobilised ligand | 10 µM | 59% | Cc1nc(NC(=O)N2CCC[C@H]2C(N)=O)sc1-c1ccnc(C(C)(C)C(F)(F)F)c1
cell-free assay | competition with immobilised ligand | 1 µM | 100% | CN(C)CC#Cc1ccc(OCCCc2sc(N3CCc4cccc(C(=O)Nc5nc6ccccc6s5)c4C3)nc2C(=O)O)c(F)c1
binding | – | 1 µM | 100% | Cc1cnn2ncc(-c3ccnc(N(C)C)n3)c2c1
binding | competition with immobilised ligand | 0.1 µM | 87% | C[C@@H](c1ccc(-n2cnc3c(N)ncnc32)cc1)N1CCc2nn(C)c(Cc3ccccc3)c2C1=O
binding | competition with immobilised ligand | 1 µM | 1.5% | Cc1cnc(Nc2ccc(C(=O)N3CCC(N4CCCC4)CC3)cc2)nc1-c1cc2ccccc2s1
binding | competition with immobilised ligand | 10 µM | 71% | c1cncc(-c2cccc(Nc3nccc(NC4CCCCC4)n3)c2)c1
cell-free assay | competition with immobilised ligand | 1 µM | 90% | CCCOc1ccc([C@@H]2[C@@H](C(=O)O)[C@H](c3ccc4c(c3)OCO4)CN2CC(=O)Nc2c(CC)cccc2CC)cc1
binding | – | 1 µM | 100% | CN(c1nccc(-c2cnn3ncccc23)n1)C1CC1
cell-free assay | competition with immobilised ligand | 1 µM | 100% | Cc1cc(NC(=O)c2cccc(S(F)(F)(F)(F)F)c2)cc(-n2ccn3nc(-c4cccnc4)cc23)c1
binding | – | 1 µM | 52% | C[C@@H]1CCN(c2nccc(-c3cnn4ncccc34)n2)C1
cell-free assay | competition with immobilised ligand | 0.1 µM | 95% | Cc1cc(C)c(-n2ccn3nc(-c4cccnc4)cc23)cc1NC(=O)c1cc(C#N)cc(S(F)(F)(F)(F)F)c1
binding | competition with immobilised ligand | 1 µM | 3% | O=C(c1ccc(Nc2ncc(Cl)c(-c3ccc(Cl)s3)n2)cc1)N1CCC(N2CCCC2)CC1
binding | competition with immobilised ligand | 1 µM | 99% | Nc1ncc2c(n1)-c1c([nH]c3ccc(C#CC4CC4)cc13)CCCC2
binding | – | 1 µM | 100% | c1cnn2ncc(-c3ccnc(N4CCC45COC5)n3)c2c1
binding | competition with immobilised ligand | 1 µM | 93% | COc1cnc(Nc2cccc(S(N)(=O)=O)c2)nc1N1CCN(c2ccccc2)CC1
binding | competition with immobilised ligand | 1 µM | 4.2% | O=C(NCCCN1CCOCC1)c1ccc(Nc2nccc(-c3cc4ccccc4s3)n2)cc1
binding | competition with immobilised ligand | 1 µM | 100% | O=C(NCC1CCOCC1)c1n[nH]cc1NC(=O)c1c(F)cccc1F
